A selection: hits, their analogues and other compounds. The true share with any hit is near 2.9%.
M1 ag parental = counter-screen for M1 agonists: effect in parental CHO-K1 cells | AID 602248 | activation, % at 3 µM | Fluo-8 calcium fluorescence; scaled to maximal ATP response, vehicle zero | hit rate 0.48% among 360,000; in the data active means activation above about 15%;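 further: untransfected CHO-K1 host cells lacking M1 receptor as counterscreen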
CHO parental Ca = signal in parental CHO cells, OX1R antagonist counter-screen; parental CHO-K1, ATP-induced calcium, Fluo-8 fluorescence; hit rate 0.63% among 330,000; AID 463079; inhibition, % at 5.6 µM;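 active means inhibition above that plate's mean sample inhibition plus 3 SD, cut at about 26% in these data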
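Measured by: calcium-sensitive Fluo-8 fluorescence / Test system: CHO parental line / Controls: ATP-challenged DMSO wells low, unchallenged DMSO wells high / Measure: % inhibition / Compound: single nominal dose of 5.6 µM per compound / Replicates: single well per compound, no replicates / Reagent: ATP as calcium-mobilizing challenge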
CHO-K1 Ca PAM = M1 PAM counterscreen hit in parental CHO-K1 cells | ATP EC20, Fluo-8 calcium fluorescence; 0% at ATP EC20, 100% at ATP max | activation, % at 3 µM | hit rate 0.02% among 360,000;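 active means activation above the run cutoff, the mean activation of all test compounds plus 3 SD, cut at about 40% in these data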;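 further: peak over basal fluorescence ratio in a 140 s read after ATP addition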
OX1R antag-1 = antagonists of human orexin 1 receptor (OX1R). OX1R-expressing cells, FRET antagonist read-out. inhibition, % at 6.6 µM. hit rate 1.8% among 330,000; in the data active means inhibition mostly above about 38%, no sharp cut-off; inactive means mostly below about 40%
Target sequence (O43613 whole entry, looked up): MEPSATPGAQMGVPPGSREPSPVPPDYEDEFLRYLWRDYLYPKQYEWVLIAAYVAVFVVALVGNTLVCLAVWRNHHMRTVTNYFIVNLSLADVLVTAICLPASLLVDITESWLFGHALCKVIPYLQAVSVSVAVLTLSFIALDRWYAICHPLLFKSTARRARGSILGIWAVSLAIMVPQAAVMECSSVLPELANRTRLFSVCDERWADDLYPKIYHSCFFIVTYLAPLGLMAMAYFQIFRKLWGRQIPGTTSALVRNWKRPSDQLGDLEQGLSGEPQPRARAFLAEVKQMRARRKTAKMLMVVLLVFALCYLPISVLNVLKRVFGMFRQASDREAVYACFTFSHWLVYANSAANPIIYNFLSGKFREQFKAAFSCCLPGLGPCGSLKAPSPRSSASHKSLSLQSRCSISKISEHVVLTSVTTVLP
CHO-K1 Ca antag = M1 antagonist counterscreen hit in parental CHO-K1 cells. ATP-induced calcium, Fluo-8 fluorescence. inhibition, % at 3 µM. hit rate 0.6% among 360,000. AID 602250;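 active means inhibition above a per-plate cutoff, the plate's mean sample inhibition plus 3 SD, cut at about 24% in these data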
OX1R antag-2 = human HCRTR1 antagonism; CHO/OX1R cells, Fluo-8 calcium fluorescence, orexin A; O43613; hit rate 0.43% among 330,000; inhibition, % at 5 µM;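 active means inhibition above its plate's threshold, mean inhibition of all tested compounds on the plate plus 3 SD, cut at about 37% in these data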
Of the large screens only hits and unclear results are named; the others gave an inactive call; ! = a repeat was not active.

Cc1cc2c(N=O)c(NO)ccc2[nH]1	OX1R antag-1 62
CS/C(Nc1cc(Cl)ccc1Cl)=C(/C#N)C(=O)c1ccco1	none
O=C(NCC1CCCN1S(=O)(=O)c1ccccc1)c1cccc(Cl)c1 (centres undefined)	OX1R antag-1 60
O=C(C1CCC(=O)N(C2CC2)C1)N(CCO)Cc1ccccc1 (centres undefined)	none
CN(Cc1ccccc1)C(=O)c1ccc([N+](=O)[O-])o1	OX1R antag-1 54
O=C(NC(=S)N(CCO)Cc1ccccc1)c1ccc(F)cc1Cl	none
CCOc1ccc(NC(=O)CCN2CCN(S(=O)(=O)c3ccc(OC)cc3)CC2)cc1	none
CC(=O)c1ccc(NC(=O)NNS(=O)(=O)c2ccc([N+](=O)[O-])cc2)cc1	none
Cc1ccc(S(=O)(=O)N2CCOCC2)cc1NC(=O)COC(=O)c1ccc(OCc2c(C)noc2C)cc1	none
Cc1cnc(=O)[nH]c1SCc1cccc([N+](=O)[O-])c1	none
CCOC(=O)[C@]12CCCC=C1N(Cc1ccc(Cl)cc1Cl)C(=O)[C@H](CC(=O)N1CCSCC1)C2	none (no result: CHO parental Ca, OX1R antag-1, OX1R antag-2)
COc1ccc(S(=O)(=O)Nc2ccc3c(c2)n(C)c(=O)n3C)cc1C	none
COc1ccc(OC)c2c1C(=O)C(Cl)=C(Cl)C2=O	CHO parental Ca 74.6, OX1R antag-1 104.2, OX1R antag-2 68.8
Cc1cc(NC(=O)Nc2cc(Cl)sc2Cl)no1	none
COC(=O)c1c(NC(=O)c2nc3nc(C)cc(C(F)F)n3n2)sc2c1CCC2	none
COc1ccccc1NS(=O)(=O)c1cc(NC(=O)c2ccc(Cl)nc2)ccc1Cl	M1 ag parental 16
Cc1cc(/C=C2\SC(=S)N(C)C2=O)c(C)n1-c1ccccc1O	CHO parental Ca 36, OX1R antag-2 52
CC(C)NC(=O)Nc1ccc(Br)cc1Cl	none
CC(C)OCCCNC(=O)CN1C(=O)/C(=C/c2ccccc2)Sc2ccccc21	OX1R antag-1 69
O=[N+]([O-])c1ccc(Cl)c(S(=O)(=O)/N=C(/c2ccccc2)N2CCOCC2)c1	OX1R antag-1 51.3
CNC(=O)Nc1ccc2snnc2c1	CHO-K1 Ca antag 26
O=C(/C=C/c1ccc([N+](=O)[O-])s1)N1CCN(c2ccccc2)CC1	none
O=c1oc2ccccc2c(O)c1/C=C1\C=Nc2ccccc21	OX1R antag-1 73.5
CCCn1c2ccccc2c2nnc(SCCN3CCOCC3)nc21	none
Cc1cccn2c(=O)c3cc(C(=O)NC4CCCC4)sc3nc12	OX1R antag-1 55
Cn1nc(OC(=O)Nc2ccc(Cl)cc2)cc1C(F)(F)F	CHO parental Ca 38 (no result: M1 ag parental, CHO-K1 Ca PAM, CHO-K1 Ca antag)
CCn1c(SCC(=O)NCc2ccccc2)nc2c(c1=O)SC(C)C2 (centres undefined)	CHO-K1 Ca antag 32.4
O=C(c1cccc(-c2ccccc2)c1)N1CC[C@@H](N2CCC(O)CC2)[C@H](O)C1	none
Cc1nc(-c2ccccc2)sc1C(=O)Nc1ccccc1F	none
CCCNc1nc2nc3ccccn3c(=O)c2cc1C(=O)NCCN1CCOCC1	OX1R antag-1 52.5
C[n+]1c2cc(N)ccc2cc2ccc(N)cc21	M1 ag parental 210.1, CHO-K1 Ca antag 25.2! (no result: CHO parental Ca, OX1R antag-1, OX1R antag-2)
CCn1c(O)c(N=NC(=O)c2ccc(CSc3nncn3C)cc2)c2ccccc21	OX1R antag-1 70
NC(=O)Cc1ccc(C(=O)c2ccccc2F)s1	CHO-K1 Ca antag 25
COc1cc([N+](=O)[O-])ccc1NC(=O)NCC1CCN(Cc2ccc(Cl)cc2)CC1	M1 ag parental 17
O=C(c1cc(C2CCCCN2C(=O)OCCF)on1)N1CCOCC1 (centres undefined)	none (no result: CHO parental Ca, OX1R antag-1, OX1R antag-2)
O=C(COC(=O)C1CC2C=CC1C2)Nc1cccc(S(=O)(=O)N2CCCCC2)c1 (centres undefined)	none
O=S(=O)(/N=C(\c1ccccc1)N1CCOCC1)c1ccc(Cl)cc1	none
CCOC(=O)C1(Cc2ccccc2)CCCN(Cc2cccc(C(C)=O)c2)C1 (centres undefined)	M1 ag parental 15.6
COc1ccc(CCNc2nc(-c3ccc(O)cc3)cs2)cc1OC	CHO parental Ca 58, OX1R antag-1 32, OX1R antag-2 61
CC(CNC(=O)c1cccs1)c1ccc([N+](=O)[O-])cc1 (centres undefined)	none
O=C(Nc1cc(Cl)ccc1O)c1snnc1-c1ccccc1	OX1R antag-1 45.7
O=C(CSc1nnc(-c2cccs2)n1Cc1ccccc1)NCc1ccc2c(c1)OCO2	OX1R antag-1 62.0
O=C(N/N=C/c1ccc(F)cc1)c1sccc1OCc1ccc(F)cc1	CHO-K1 Ca PAM 45
COc1ccc(Nc2ncccc2C(=O)Nc2ccccc2)cc1	CHO parental Ca 50
CC(C)NS(=O)(=O)c1ccc(CCC(=O)Nc2cc(Cl)ccc2Oc2ccccc2)cc1	CHO parental Ca 44
CC(=O)c1ccc(OCc2cc(C(=O)N3CCC(Oc4ccccc4C)CC3)no2)cc1	none
CN(C)CCNc1ccc(-c2nn(C)c(=O)c3ccccc23)cc1[N+](=O)[O-]	OX1R antag-1 42
CCC(=O)Nc1cc(-c2nn(C)c(=O)c3ccccc23)ccc1OC	none
CCC1Sc2ccc(S(=O)(=O)Nc3ccc(OC)c(OC)c3)cc2NC1=O (centres undefined)	CHO parental Ca 44.7, CHO-K1 Ca antag 33.6, OX1R antag-2 46.4
Cc1c(C(=O)O)nn(-c2ccccc2)c(=O)c1C#N	OX1R antag-1 60
CN(C)c1ccc(/C=C/c2nc3ccccc3c(=O)[nH]2)cc1	none
COc1cc(CNc2nccn3ccnc23)cc(OC)c1	none (no result: CHO parental Ca, OX1R antag-1, OX1R antag-2)
c1csc(-c2nc(NCC3CCCO3)c3ccccc3n2)c1 (centres undefined)	OX1R antag-1 68
Cc1cccc(C2N(c3ccc(F)cc3)C(=O)C3CCCN32)c1 (centres undefined)	CHO-K1 Ca antag 31
O=C(NC1=NCCS1)c1ccc(Cl)cc1	none
COc1ccccc1CNC(=O)c1n[nH]c2ccccc12	M1 ag parental 17
COc1ccc2nc(NC(=O)CS(=O)(=O)c3ccc(C)cc3)sc2c1	none
O=C(O)c1ccccc1C(=O)NCc1cccnc1	none
